Publication PMC9494671 (ACS Omega, 2022)

Experiments:
[1] = system: Human colorectal carcinoma cell line (HCT-116); assay: MTT cytotoxicity assay, HCT-116; format: cell-based; conditions: for IC50: Homo sapiens, HCT-116, 24 h, read-out: IC50 (μM) HCT-116; for cytotoxic activity, class in words, HCT-116: MTT assay
Procedure, shortened: (§1)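 Cells grown in RPMI-1640 with 10% FBS, penicillin 100 units/mL and streptomycin 100 μg/mL at 37 °C, 5% CO2. Seeded at 1.0 × 10^4 cells/well for 48 h, then exposed to a range of test compound concentrations for 24 h, with CA-4 as positive control. MTT (5 mg/mL solution) added for 4 h, formazan dissolved in DMSO, absorbance read at 570 nm. IC50 = 50% growth inhibition, mean ± SD.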

[2] = system: Human hepatocellular carcinoma cell line (HepG2); assay: MTT cytotoxicity assay, HepG2; format: cell-based; conditions: for IC50: Homo sapiens, HepG2, 24 h, read-out: IC50 (μM) HePG2; for cytotoxic activity, class in words, HepG2: MTT assay
Procedure, shortened: as §1

[3] = system: Human breast adenocarcinoma cell line (MCF-7); assay: MTT cytotoxicity assay, MCF-7; format: cell-based; conditions: for IC50: Homo sapiens, MCF7, 24 h, read-out: IC50 (μM) MCF-7; for cytotoxic activity, class in words, MCF-7: MTT assay
Procedure, shortened: as §1

[4] = system: Epitheloid cervix carcinoma cell line (HeLa); assay: MTT cytotoxicity assay, HeLa; format: cell-based, human; conditions: for IC50: Homo sapiens, 24 h, read-out: IC50 (μM) HeLa; for cytotoxic activity, class in words, HeLa: MTT assay
Procedure, shortened: as §1

[5] = system: HepG2, HCT-116, MCF-7, and HeLa cell lines; assay: MTT cytotoxicity assay, statements over the four tested cell lines; format: cell-based, human; conditions: all tested cell lines
Procedure, shortened: as §1

tubulin = assay: In vitro tubulin polymerization inhibition assay; format: biochemical; conditions: read-out: IC50 (μM) tubulin polymerization inhibition; 4 mg/mL tubulin, 37 °C, OD340, mean ± SD from three independent experiments
[6] = cited from earlier work

Row | SMILES | IC50 [1] | IC50 [2] | IC50 [3] | IC50 [4] | cytotoxic effect, class in words, tested cell lines [5] | IC50 (tubulin) | solubility in water [6] | cytotoxic activity, class in words, HCT-116 [1] | cytotoxic activity, class in words, HepG2 [2] | cytotoxic activity, class in words, MCF-7 [3] | cytotoxic activity, class in words, HeLa [4]
1 | COc1cc(-c2csc(NC(=O)NCCNc3ccccc3)n2)cc(OC)c1OC [Compound 12, 1-(2-(Phenylamino)ethyl)-3-(4-(3,4,5-trimethoxyphenyl)thiazol-2-yl)urea] | 88.5 ± 4.4 µM | > 100 µM | > 100 µM | 91.8 ± 4.6 µM | – | – | – | – | – | – | –
2 | CCN1CCN(CC(=O)Nc2nc(-c3cc(OC)c(OC)c(OC)c3)cs2)CC1 [Compound 6c, 2-(4-Ethylpiperazin-1-yl)-N-(4-(3,4,5-trimethoxyphenyl)thiazol-2-yl)acetamide] | 37.2 ± 1.9 µM | 33.9 ± 1.7 µM | 41.4 ± 2.1 µM | 48.2 ± 2.4 µM | – | – | – | – | – | – | –
3 | COc1cc(-c2csc(NC(=O)NCCCl)n2)cc(OC)c1OC [Compound 11, 1-(2-Chloroethyl)-3-(4-(3,4,5-trimethoxyphenyl)thiazol-2-yl)urea] | 86.7 ± 4.3 µM | 93 ± 4.6 µM | 95.8 ± 4.8 µM | 89.9 ± 4.5 µM | weak (51–100 (weak)) | – | – | – | – | – | –
4 | COc1ccc(/C=C\c2cc(OC)c(OC)c(OC)c2)cc1O [CA-4, combretastatin A-4, reference compound] | 5.23 ± 0.3 µM | 4.5 ± 0.2 µM | 4.17 ± 0.2 µM | 5.57 ± 0.3 µM | – | […] | weakly soluble in water | – | – | – | –
5 | COc1cc(-c2csc(NC(=O)CNc3ccc([N+](=O)[O-])cc3)n2)cc(OC)c1OC [Compound 7c, 2-((4-Nitrophenyl)amino)-N-(4-(3,4,5-trimethoxyphenyl)thiazol-2-yl)acetamide] | 7.3 ± 0.4 µM | 6.26 ± 0.3 µM | 10 ± 0.5 µM | 9.85 ± 0.5 µM | – | 2 ± 0.12 µM | – | – | – | – | –
6 | COc1cc(-c2csc(NC(=O)CN3CCOCC3)n2)cc(OC)c1OC [Compound 6e, 2-Morpholino-N-(4-(3,4,5-trimethoxyphenyl)thiazol-2-yl)acetamide] | 18 ± 0.9 µM | 19.8 ± 1 µM | 39.1 ± 2 µM | 58.8 ± 2.9 µM | – | 3.72 ± 0.23 µM | – | strong (11–20 (strong)) | strong (11–20 (strong)) | – | –
7 | CCN1CCN(CCNC(=O)Nc2nc(-c3cc(OC)c(OC)c(OC)c3)cs2)CC1 [Compound 13a, 1-(2-(4-Ethylpiperazin-1-yl)ethyl)-3-(4-(3,4,5-trimethoxyphenyl)thiazol-2-yl)urea] | 20.1 ± 1 µM | 14.2 ± 0.7 µM | 16.9 ± 0.8 µM | 32.4 ± 1.6 µM | – | 5.11 ± 0.31 µM | – | strong (11–20 (strong)) | strong (11–20 (strong)) | strong (11–20 (strong)) | moderate (21–50 (moderate))
8 | COc1cc(-c2csc(NC(=O)CNc3ccc(Br)cc3)n2)cc(OC)c1OC [Compound 7b, 2-((4-Bromophenyl)amino)-N-(4-(3,4,5-trimethoxyphenyl)thiazol-2-yl)acetamide] | 9.35 ± 0.5 µM | 34.2 ± 1.7 µM | 44.8 ± 2.2 µM | 13.1 ± 0.7 µM | – | – | – | – | – | – | –
9 | COc1cc(-c2csc(NC(=O)CNN)n2)cc(OC)c1OC [Compound 8, 2-Hydrazinyl-N-(4-(3,4,5-trimethoxyphenyl)thiazol-2-yl)acetamide] | 5.32 ± 0.3 µM | 3.35 ± 0.2 µM | 8.66 ± 0.4 µM | 6.15 ± 0.3 µM | – | 3.91 ± 0.24 µM | – | – | – | – | –
10 | COc1cc(-c2csc(NC(=O)CNc3ccccc3)n2)cc(OC)c1OC [Compound 7a, 2-(Phenylamino)-N-(4-(3,4,5-trimethoxyphenyl)thiazol-2-yl)acetamide] | 52.5 ± 2.6 µM | 94.1 ± 4.7 µM | > 100 µM | 54.1 ± 2.7 µM | – | – | – | weak (51–100 (weak)) | weak (51–100 (weak)) | weak (51–100 (weak)) | noncytotoxic (above 100 (noncytotoxic))
11 | COc1cc(-c2csc(NC(=O)CNc3ccc(N4CCOCC4)cc3)n2)cc(OC)c1OC [Compound 7e, 2-((4-Morpholinophenyl)amino)-N-(4-(3,4,5-trimethoxyphenyl)thiazol-2-yl)acetamide] | 31.2 ± 1.6 µM | 25.7 ± 1.3 µM | 35 ± 1.7 µM | 41.5 ± 2.1 µM | – | – | – | – | – | – | –
12 | COc1cc(-c2csc(NC(=O)CNCCO)n2)cc(OC)c1OC [Compound 5a, 2-((2-Hydroxyethyl)amino)-N-(4-(3,4,5-trimethoxyphenyl)thiazol-2-yl)acetamide] | 29.4 ± 1.5 µM | 22 ± 1.1 µM | 30 ± 1.5 µM | 50.9 ± 2.5 µM | moderate (21–50 (moderate)) | – | – | – | – | – | –
13 | COc1cc(-c2csc(NC(=O)CNC(C)C)n2)cc(OC)c1OC [Compound 5c, 2-(Isopropylamino)-N-(4-(3,4,5-trimethoxyphenyl)thiazol-2-yl)acetamide] | 12.9 ± 0.6 µM | 11.9 ± 0.6 µM | 15.5 ± 0.8 µM | 16 ± 0.8 µM | strong (11–20 (strong)) | 2.95 ± 0.18 µM | – | – | – | – | –
14 | COc1cc(-c2csc(NC(=O)CN3CCN(c4ccc(F)cc4)CC3)n2)cc(OC)c1OC [Compound 6d, 2-(4-(4-Fluorophenyl)piperazin-1-yl)-N-(4-(3,4,5-trimethoxyphenyl)thiazol-2-yl)acetamide] | 15.7 ± 0.8 µM | 4.03 ± 0.2 µM | 9.64 ± 0.5 µM | 18.7 ± 0.9 µM | – | 5 ± 0.3 µM | – | – | – | – | –
15 | COc1cc(-c2csc(NC(=O)CNc3ccc(Br)c(C(F)(F)F)c3)n2)cc(OC)c1OC [Compound 7d, 2-((4-Bromo-3-(trifluoromethyl)phenyl)amino)-N-(4-(3,4,5-trimethoxyphenyl)thiazol-2-yl)acetamide] | 33.1 ± 1.7 µM | 28.1 ± 1.4 µM | 41.4 ± 2.1 µM | 29.8 ± 1.5 µM | – | 3.42 ± 0.21 µM | – | – | – | – | –
16 | COc1cc(-c2csc(Nc3csc(N)n3)n2)cc(OC)c1OC [Compound 10, N^4-(4-(3,4,5-Trimethoxyphenyl)thiazol-2-yl)thiazole-2,4-diamine] | 55.3 ± 2.8 µM | 49.6 ± 2.5 µM | 60.6 ± 3 µM | 48 ± 2.4 µM | moderate-to-weak | – | – | – | – | – | –
17 | COc1cc(-c2csc(NC(=O)CN3CCNCC3)n2)cc(OC)c1OC [Compound 6a, 2-(Piperazin-1-yl)-N-(4-(3,4,5-trimethoxyphenyl)thiazol-2-yl)acetamide] | 28.9 ± 1.4 µM | 8.17 ± 0.4 µM | 40.9 ± 2 µM | 47.7 ± 2.4 µM | – | 4.5 ± 0.27 µM | – | – | – | – | –
18 | COc1cc(-c2csc(NC(=O)CN/N=C3\C(=O)Nc4ccc(Cl)cc43)n2)cc(OC)c1OC [Compound 9a, (Z)-2-(2-(5-Chloro-2-oxoindolin-3-ylidene)hydrazinyl)-N-(4-(3,4,5-trimethoxyphenyl)thiazol-2-yl)acetamide] | 10.1 ± 0.5 µM | 7.32 ± 0.4 µM | 9.8 ± 0.5 µM | 10.6 ± 0.5 µM | – | 2.38 ± 0.14 µM | – | – | – | – | –
19 | CCCCNCC(=O)Nc1nc(-c2cc(OC)c(OC)c(OC)c2)cs1 [Compound 5b, 2-(Butylamino)-N-(4-(3,4,5-trimethoxyphenyl)thiazol-2-yl)acetamide] | 24.4 ± 1.2 µM | 10.9 ± 0.5 µM | 22.8 ± 1.1 µM | 28.3 ± 1.4 µM | – | – | – | – | strong (11–20 (strong)) | – | –
20 | COc1cc(-c2csc(NC(=O)NCCN3CCOCC3)n2)cc(OC)c1OC [Compound 13b, 1-(2-Morpholinoethyl)-3-(4-(3,4,5-trimethoxyphenyl)thiazol-2-yl)urea] | 27.4 ± 1.4 µM | 25.7 ± 1.3 µM | 32 ± 1.6 µM | 43.9 ± 2.2 µM | – | – | – | – | – | – | –
21 | COc1cc(-c2csc(NC(=O)CN/N=C3\C(=O)Nc4ccc(C)cc43)n2)cc(OC)c1OC [Compound 9b, (Z)-2-(2-(5-Methyl-2-oxoindolin-3-ylidene)hydrazinyl)-N-(4-(3,4,5-trimethoxyphenyl)thiazol-2-yl)acetamide] | 9.93 ± 0.5 µM | 8.04 ± 0.4 µM | 11.6 ± 0.6 µM | 13.4 ± 0.7 µM | – | 4.21 ± 0.26 µM | – | – | – | – | –
22 | COc1cc(-c2csc(NC(=O)CCl)n2)cc(OC)c1OC [Compound 4, 2-Chloro-N-(4-(3,4,5-trimethoxyphenyl)thiazol-2-yl)acetamide] | 69 ± 3.5 µM | 62.6 ± 3.1 µM | 62.9 ± 3.1 µM | 76.9 ± 3.8 µM | weak (51–100 (weak)) | – | – | – | – | – | –
23 | COc1cc(-c2csc(NC(=O)CN3CCN(C)CC3)n2)cc(OC)c1OC [Compound 6b, 2-(4-Methylpiperazin-1-yl)-N-(4-(3,4,5-trimethoxyphenyl)thiazol-2-yl)acetamide] | 83.7 ± 4.2 µM | 74.6 ± 3.7 µM | 65.3 ± 3.3 µM | 87.3 ± 4.4 µM | – | – | – | – | – | – | –
